# Rows were chosen to be rich in hits. Some 5.9% of all compounds tested hit in one or more screens of this group.
# T cruzi growth-1 – blocks T. cruzi growth in NIH3T3 culture | T. cruzi beta-gal in NIH3T3, GalScreen luminescence, 90 h | hit rate 5.9% among 77,000 | inhibition, % at 8.34 µM | AID 624255;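 active = mean inhibition above about 93%, with at least 55% of replicates each passing it, limit read from the data, passing the limit was not always enough; inconclusive = only one of those two conditions holds; inactive = neither condition holds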
# KDM4C inh – blocks human GASC-1 (KDM4C) demethylase activity. AID 720574. GST-KDM4C 2-372, H3K9me3 peptide, LANCE TR-FRET. Q9H3R0. hit rate 0.15% among 96,000. inhibition, % at 12.5 µM;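 active = mean replicate inhibition above about 25%, with at least 55% of replicates also reaching it, limit read from the data, passing the limit was not always enough; inconclusive = only one of those two conditions met; inactive = neither condition met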
#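 System – N-terminal GST-fused human GASC-1 (KDM4C) fragment, residues 2-372 · Input – enzyme final amount 10 nM · Technique – LANCE TR-FRET, Eu antibody, ULight-streptavidin, EDTA, ex 340 nm, em 618/671 nm · Medium – HEPES buffer, pH 7.5, plus ascorbate · Incubation – enzyme reaction 30 min, then detection 60 min, both room temperature · Reagent – H3K9me3 peptide with Fe(II)/2OG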
# IDH1 mut inh – IDH1 R132H (human) inhibition; O75874; hit rate 0.18% among 70,000; inhibition, % at 10 µM; AID 624101; IDH1 R132H reductase, diaphorase/resazurin fluorescence, 60 min; in the data active = inhibition above about 34%; inconclusive = no clear call, values can overlap the other calls; inactive = below about 11%;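 also: 0% = DMSO and 100% = no enzyme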
# Target sequence (O75874 whole entry R132H): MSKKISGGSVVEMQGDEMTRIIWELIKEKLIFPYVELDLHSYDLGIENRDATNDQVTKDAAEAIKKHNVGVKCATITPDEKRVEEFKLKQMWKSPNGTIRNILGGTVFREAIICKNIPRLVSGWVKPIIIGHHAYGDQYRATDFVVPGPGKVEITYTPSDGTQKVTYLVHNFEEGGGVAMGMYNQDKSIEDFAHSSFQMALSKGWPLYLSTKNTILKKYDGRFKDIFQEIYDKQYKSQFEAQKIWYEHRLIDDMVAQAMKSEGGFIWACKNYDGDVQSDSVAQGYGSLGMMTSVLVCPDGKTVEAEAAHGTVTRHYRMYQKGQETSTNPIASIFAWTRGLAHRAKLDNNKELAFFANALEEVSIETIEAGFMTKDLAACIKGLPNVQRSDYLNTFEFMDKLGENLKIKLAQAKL
# Pf Dd2 inh – P. falciparum Dd2 growth inhibition. SYBR Green, 72 h; hits give low values. activity change, % at 10 µM. hit rate 2.3% among 94,000. AID 1159554; in the data active = activity change below about -80%; inconclusive = no clear call, values can overlap the other calls
# T cruzi growth-2 – blocks T. cruzi growth in NIH3T3 host cells; AID 651739; hit rate 72% among 5,600; T. cruzi beta-gal in NIH3T3, GalScreen luminescence, 90 h; inhibition, % at 8.35 µM; shares compounds with T cruzi growth-1;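 active = mean replicate inhibition above about 95% and at least 55% of replicates individually reaching it, limit read from the data; inconclusive = only one of the two criteria is met; inactive = neither criterion is met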
# T cruzi growth-3 – Trypanosoma cruzi proliferation inhibition; shares compounds with T cruzi growth-1; T. cruzi beta-gal in NIH3T3, GalScreen luminescence, 90 h; inhibition, % at 2.09 µM; hit rate 21% among 5,600; AID 651740;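 active = mean inhibition above about 95%, with at least 55% of replicates also reaching it, limit read from the data; inconclusive = meets just one of the two conditions; inactive = meets neither condition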;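 also: plate controls were neutral control median for no effect and positive control median for full effect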
# 3T3 cytotox – kills mouse NIH/3T3 fibroblasts. shares compounds with T cruzi growth-1. NIH/3T3 viability, CellTiter-Glo ATP luminescence, 90 h. cytotoxicity (signal decrease), % at 8.35 µM. hit rate 14% among 5,600. AID 651742;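 active = mean signal decrease across replicates above about 35% based on untreated-well scatter, with enough replicates individually passing, limit read from the data; inconclusive = no rule stated though some were filed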;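 also: 0% = median of neutral control wells and 100% = median of positive control wells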
# 3T3 cytotox 2 – cytotoxicity in mouse NIH/3T3 fibroblasts | AID 651744 | shares compounds with T cruzi growth-1 | NIH/3T3 viability, CellTiter-Glo ATP luminescence, 90 h | inhibition, % at 24.9 µM | hit rate 56% among 5,600;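 active = mean loss of cell viability signal at or above a set limit, and enough replicates individually reaching it; inconclusive = meets only the mean limit or only the replicate share; inactive = meets neither condition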;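 also: 0% = median of neutral control wells and 100% = median of positive control wells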
# Numbers without * were called inactive; ? = inconclusive; / = no result shown; ! = a repeat was not active.
SMILES,T cruzi growth-1,KDM4C inh,IDH1 mut inh,Pf Dd2 inh,T cruzi growth-2,T cruzi growth-3,3T3 cytotox,3T3 cytotox 2
COC(=O)C1=CO[C@@H](O[C@@H]2O[C@H](CO)[C@@H](O)[C@H](O)[C@H]2O)[C@H]2[C@@H]1[C@H](OC(=O)/C=C/c1ccc(O)cc1)C[C@]2(C)OC(C)=O,/,/,0,/,/,/,/,/
COc1ccc(S(=O)(=O)N(C)C[C@H]2OCCCC[C@@H](C)Oc3ccc(NS(=O)(=O)c4ccc(F)cc4)cc3C(=O)N([C@H](C)CO)C[C@H]2C)cc1,114*,-2,0,-74,106*,75,-17,-17
COc1cccc(-c2ccc3c(c2)O[C@@H](CN(C)C(=O)C2CCCCC2)[C@H](C)CN([C@H](C)CO)S3(=O)=O)c1,105*,0,/,-69,96*,36,29,91*
C[C@@H]1CN([C@@H](C)CO)C(=O)c2cc(NS(=O)(=O)c3cn(C)cn3)ccc2O[C@@H](C)CCCCO[C@H]1CN(C)C(=O)Nc1cccc2ccccc12,10,0,/,-53,/,/,/,/
COc1ccccc1NC(=O)N1CCCCN2[C@@H](CO)[C@H](c3ccc(-c4cccc(C)c4)cc3)[C@@H]2C1,68,-1,/,-38,/,/,/,/
C[C@@H]1CN([C@@H](C)CO)C(=O)c2cc(C#CCN(C)C)cnc2O[C@H]1CN(C)Cc1ccc(-c2ccccc2)cc1,102*,3,-10,-61,109*,116*!,40*,104*
CN1C(=O)c2cc(NC(=O)C3CCOCC3)ccc2OC[C@H]2O[C@H](CC(=O)NCc3ccccc3F)CC[C@@H]21,9,3,/,6,/,/,/,/
COc1cccc(NC(=O)CN(c2ccc(Br)c(C)c2)S(C)(=O)=O)c1,/,/,0,/,/,/,/,/
CCC(=O)N(C)C[C@H]1Oc2cc(-c3cccnc3)ccc2S(=O)(=O)N([C@H](C)CO)C[C@@H]1C,-33,-1,1,42,/,/,/,/
C[C@H](CO)N1C[C@H](C)[C@H](CN(C)C(=O)NC2CCCCC2)OCCCC[C@H](C)Oc2ccc(NS(=O)(=O)c3ccccc3)cc2C1=O,94*,14,/,-63,?,38,-6,0
O=C(C[C@@H]1CC[C@H]2[C@@H](COC[C@@H](O)CN2Cc2ccc3c(c2)OCO3)O1)Nc1ccc(-c2ccccc2)cc1,103*,2,/,0,95*,103*,-14,94*
CC(C)C#Cc1ccc([C@@H]2[C@H](C#N)N(C(=O)c3cccc(F)c3)[C@H]2CO)cc1,?,3,/,-28,92,106*,16,78*
CN1C[C@H]2[C@@H](c3ccccc31)[C@H](CO)N2C(=O)Nc1ccc(F)cc1,57,-2,/,-7,/,/,/,/
COc1ccc(C#Cc2ccc([C@H]3[C@@H](CO)N4CCCCN(C(=O)Nc5ccccc5F)C[C@@H]34)cc2)cc1,140*,-2,/,-79,?,114*,?,40*
N#Cc1ccc(-c2ccc3c(c2)[C@@H]2[C@@H](CCN2C(=O)C2CC2)[C@H](CO)N3)cc1,97*,-1,/,15,106*,83,-2,15
Cc1ccc(S(=O)(=O)Nc2ccc3c(c2)C(=O)N([C@H](C)CO)C[C@H](C)[C@H](CN(C)C(=O)Nc2ccccc2)OCCCC[C@H](C)O3)cc1,100*,0,2,-31,109*,43,-11,-5
C[C@H](CO)N1C[C@H](C)[C@@H](CN(C)C(=O)CC2CC2)Oc2cc(C#CCN(C)C)ccc2S1(=O)=O,96*,0,0,-19,98*,90,-6,12
C/C=C/c1cnc2c(c1)C(=O)N([C@@H](C)CO)C[C@@H](C)[C@H](CN(C)C(=O)C1CCC1)O2,31,1,0,17,/,/,/,/
C[C@@H]1CCCCO[C@H](CN(C)S(=O)(=O)c2cccs2)[C@@H](C)CN([C@@H](C)CO)C(=O)c2cc(NC(=O)Nc3ccccc3)ccc2O1,?,0,1,/,107*,42,8,25
Cc1ccc(S(=O)(=O)N(C)C[C@H]2Oc3ccc(NS(=O)(=O)c4cn(C)cn4)cc3CC(=O)N([C@@H](C)CO)C[C@H]2C)cc1,22,-6,/,24,/,/,/,/
COc1ccc(NC(=O)Nc2ccc3c(c2)C(=O)N([C@H](C)CO)C[C@H](C)[C@@H](CN(C)S(=O)(=O)c2ccc(C)cc2)OCCCC[C@H](C)O3)cc1,61,4,16,-54,/,/,/,/
CN(C[C@@H]1N[C@H](CO)[C@@H]1c1ccc(-c2cccc(F)c2)cc1)C(=O)CC1CC1,/,4,/,-4,/,/,/,/
O=C(Nc1ccc(F)cc1)N1CCCCN2[C@@H](CO)[C@@H](c3ccc(C#Cc4ccccn4)cc3)[C@@H]2C1,110*,-1,/,-51,103*,97*,16,35*
C[C@H]1CCCCO[C@H](CN(C)C(=O)Nc2ccc(F)cc2)[C@@H](C)CN([C@@H](C)CO)C(=O)c2cc(NC(=O)Nc3cccc4ccccc34)ccc2O1,117*,0,0,-46,113*,93,-17,-18
COc1ccc(-c2ccc([C@H]3[C@@H](CO)N4CCCCN(CC5CCOCC5)C[C@@H]34)cc2)cc1,99*,0,/,0,?,27,?,78*
SMILES,T cruzi growth-1,KDM4C inh,IDH1 mut inh,Pf Dd2 inh,T cruzi growth-2,T cruzi growth-3,3T3 cytotox,3T3 cytotox 2
Cc1ccccc1/C=N/NC(=O)c1ccccc1O,/,/,1,/,/,/,/,/
N#Cc1cccc(-c2ccc([C@@H]3[C@H]4CN(C(=O)Nc5cccc(F)c5)CCCCN4[C@H]3CO)cc2)c1,93,-1,/,-40,/,/,/,/
Cc1ccccc1S(=O)(=O)N(C)C[C@H]1OCc2ccccc2-c2c(n(C)c3ccccc23)C(=O)N([C@H](C)CO)C[C@@H]1C,?,-4,/,-64,96*,56,-17,24*
C[C@@H]1CN([C@H](C)CO)C(=O)c2cc(NS(=O)(=O)c3ccc(Cl)cc3)ccc2O[C@@H](C)CCCCO[C@@H]1CN(C)C(=O)C1CCCCC1,?,-1,1,-55,100*,76,9,80*
CN1[C@H](C(=O)N2CCc3ccccc3C2)[C@@H](CO)[C@@H]2Cn3c(ccc(-c4ccccc4)c3=O)[C@@H]21,15,3,/,/,/,/,/,/
C[C@H](CO)N1C[C@H](C)[C@H](CN(C)S(=O)(=O)c2ccc(Cl)cc2)Oc2c(NC(=O)Nc3ccccc3)cccc2C1=O,-155,/,/,2,/,/,/,/
C[C@@H]1CN([C@@H](C)CO)S(=O)(=O)c2ccc(Br)cc2O[C@H]1CN(C)Cc1ccccn1,107*!,0,-3,19,89,17,5,53*
CCC(=O)N1CC[C@H]2[C@@H]1c1cc(C#Cc3ccccc3OC)ccc1N(C)[C@H]2CO,99*,0,/,-35,110*,76,22,-7
CN(C)C(=O)c1cccc(-c2ccc3c(c2)[C@H]2[C@H](CCN2C(=O)c2ccc4c(c2)OCO4)[C@H](CO)N3)c1,64,0,/,-14,/,/,/,/

# Source: PubChem (Broad Institute)
